Reference: publication PMC2711440 (Nature, 2009)

Legend:
Type in all cases: cell-based
[1] = system: NR1-A652C/NR2A-(2D NTD+L) receptors; assay: MTSEA-induced potentiation of currents; settings: NR2A-(2D NTD+L) vs NR2Awt
NR1-A652C/NR2D receptors = NR1-A652C/NR2D receptors (Homo sapiens, UniProt O15399+Q05586, A652C); assay: MTSEA-induced potentiation of currents; settings: NR2D-containing receptors (NR1-A652C)
[2] = system: NR1-A652C/NR2D-ΔNTD receptors; assay: MTSEA-induced potentiation of currents; settings: NR2D-ΔNTD vs NR2D
NR1wt/NR2Awt receptors = NR1wt/NR2Awt receptors (Homo sapiens, UniProt Q05586+Q12879); assay: Zinc sensitivity
In short: (§1)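 Two-electrode voltage clamp was run at −60 mV at room temperature on oocytes nuclear-injected with NR1 and NR2 cDNAs (10 ng/µl, 1:1). […] Free zinc was buffered with tricine 10 mM (1 nM–1 µM) or ADA 1 mM (0.1–100 nM), and "0" zinc contained 10 µM DTPA. Dose-response curves gave IC50 and maximal inhibition.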

NR1wt/NR2Bwt receptors = NR1wt/NR2Bwt receptors (Homo sapiens, UniProt Q05586+Q13224); assay: Zinc sensitivity
In short: as §1

NR1wt/NR2Dwt receptors [3] = target: T1, NR1wt/NR2Dwt receptors (Rattus norvegicus, UniProt P35439+Q62645); assay: Zinc sensitivity
In short: as §1

[4] = target: NR1wt/NR2B-(2A NTD) receptors; assay: Zinc sensitivity
In short: as §1

[5] = target: NR1wt/NR2B-(2A NTD+L) receptors; assay: Zinc sensitivity
In short: as §1

[6] = target: NR1wt/NR2D-(2A NTD+L) receptors; assay: Zinc sensitivity
In short: as §1

[7] = system: receptors incorporating NR1wt and NR2Awt, NR2Bwt, NR2Dwt, NR2B-(2A NTD), NR2B-(2A NTD+L) or NR2D-(2A NTD+L); assay: Zinc sensitivity; settings: zinc dose-response, all constructs of Fig. 3a
In short: as §1

[8] = system: NR1wt/NR2A-(2D NTD+L) receptors; assay: Kinetics of inhibition by MK-801, oocyte voltage-clamp; settings: NR2A-(2D NTD+L) vs NR2Awt
NR1wt/NR2Dwt receptors [9] = target: T1, NR1wt/NR2Dwt receptors; assay: as above; settings: trace of Fig. 1f
[10] = system: NR1wt/NR2D-ΔNTD receptors; assay: as above; settings: trace of Fig. 1f
[11] = system: NR1wt/NR2D-(2A NTD+L) receptors; assay: as above; settings: trace of Fig. 1f

T1 sequence (Q62645 28-1323, other chains not shown): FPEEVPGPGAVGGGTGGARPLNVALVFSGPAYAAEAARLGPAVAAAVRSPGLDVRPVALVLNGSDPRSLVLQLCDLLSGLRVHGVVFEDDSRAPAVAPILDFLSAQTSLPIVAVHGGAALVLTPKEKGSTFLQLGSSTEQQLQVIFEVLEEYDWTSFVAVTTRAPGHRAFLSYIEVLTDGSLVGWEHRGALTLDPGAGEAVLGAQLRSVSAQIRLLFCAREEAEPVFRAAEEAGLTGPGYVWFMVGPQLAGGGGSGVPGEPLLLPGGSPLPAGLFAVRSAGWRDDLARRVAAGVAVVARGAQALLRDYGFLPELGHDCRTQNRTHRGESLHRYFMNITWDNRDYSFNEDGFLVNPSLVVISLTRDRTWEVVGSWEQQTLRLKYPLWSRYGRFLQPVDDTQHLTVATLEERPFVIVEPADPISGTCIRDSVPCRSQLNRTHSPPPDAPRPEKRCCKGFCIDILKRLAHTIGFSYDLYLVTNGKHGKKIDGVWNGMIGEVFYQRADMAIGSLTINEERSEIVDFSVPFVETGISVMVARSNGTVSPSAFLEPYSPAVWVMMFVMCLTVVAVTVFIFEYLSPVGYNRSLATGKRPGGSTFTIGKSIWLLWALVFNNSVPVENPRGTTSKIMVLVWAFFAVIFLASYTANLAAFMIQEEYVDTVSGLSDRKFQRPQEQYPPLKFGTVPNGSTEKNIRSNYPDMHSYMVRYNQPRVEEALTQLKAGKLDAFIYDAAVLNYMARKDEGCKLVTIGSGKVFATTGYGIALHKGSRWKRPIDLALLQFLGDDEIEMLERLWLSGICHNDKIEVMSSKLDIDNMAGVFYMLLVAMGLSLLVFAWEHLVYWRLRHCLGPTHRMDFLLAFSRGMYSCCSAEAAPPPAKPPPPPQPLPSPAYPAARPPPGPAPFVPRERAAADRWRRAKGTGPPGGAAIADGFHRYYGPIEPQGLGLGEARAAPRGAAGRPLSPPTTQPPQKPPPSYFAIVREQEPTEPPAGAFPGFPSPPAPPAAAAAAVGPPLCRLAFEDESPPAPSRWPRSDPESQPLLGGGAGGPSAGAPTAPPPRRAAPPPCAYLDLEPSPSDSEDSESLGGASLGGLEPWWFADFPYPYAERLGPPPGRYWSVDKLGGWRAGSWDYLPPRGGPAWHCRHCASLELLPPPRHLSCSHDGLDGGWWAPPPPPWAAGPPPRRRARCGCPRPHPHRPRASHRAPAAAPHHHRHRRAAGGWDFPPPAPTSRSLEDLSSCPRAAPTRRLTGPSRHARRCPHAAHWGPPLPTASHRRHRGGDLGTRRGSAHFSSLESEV
Chain of NR1wt/NR2Awt receptors (Q12879 23-1464, other chains not shown): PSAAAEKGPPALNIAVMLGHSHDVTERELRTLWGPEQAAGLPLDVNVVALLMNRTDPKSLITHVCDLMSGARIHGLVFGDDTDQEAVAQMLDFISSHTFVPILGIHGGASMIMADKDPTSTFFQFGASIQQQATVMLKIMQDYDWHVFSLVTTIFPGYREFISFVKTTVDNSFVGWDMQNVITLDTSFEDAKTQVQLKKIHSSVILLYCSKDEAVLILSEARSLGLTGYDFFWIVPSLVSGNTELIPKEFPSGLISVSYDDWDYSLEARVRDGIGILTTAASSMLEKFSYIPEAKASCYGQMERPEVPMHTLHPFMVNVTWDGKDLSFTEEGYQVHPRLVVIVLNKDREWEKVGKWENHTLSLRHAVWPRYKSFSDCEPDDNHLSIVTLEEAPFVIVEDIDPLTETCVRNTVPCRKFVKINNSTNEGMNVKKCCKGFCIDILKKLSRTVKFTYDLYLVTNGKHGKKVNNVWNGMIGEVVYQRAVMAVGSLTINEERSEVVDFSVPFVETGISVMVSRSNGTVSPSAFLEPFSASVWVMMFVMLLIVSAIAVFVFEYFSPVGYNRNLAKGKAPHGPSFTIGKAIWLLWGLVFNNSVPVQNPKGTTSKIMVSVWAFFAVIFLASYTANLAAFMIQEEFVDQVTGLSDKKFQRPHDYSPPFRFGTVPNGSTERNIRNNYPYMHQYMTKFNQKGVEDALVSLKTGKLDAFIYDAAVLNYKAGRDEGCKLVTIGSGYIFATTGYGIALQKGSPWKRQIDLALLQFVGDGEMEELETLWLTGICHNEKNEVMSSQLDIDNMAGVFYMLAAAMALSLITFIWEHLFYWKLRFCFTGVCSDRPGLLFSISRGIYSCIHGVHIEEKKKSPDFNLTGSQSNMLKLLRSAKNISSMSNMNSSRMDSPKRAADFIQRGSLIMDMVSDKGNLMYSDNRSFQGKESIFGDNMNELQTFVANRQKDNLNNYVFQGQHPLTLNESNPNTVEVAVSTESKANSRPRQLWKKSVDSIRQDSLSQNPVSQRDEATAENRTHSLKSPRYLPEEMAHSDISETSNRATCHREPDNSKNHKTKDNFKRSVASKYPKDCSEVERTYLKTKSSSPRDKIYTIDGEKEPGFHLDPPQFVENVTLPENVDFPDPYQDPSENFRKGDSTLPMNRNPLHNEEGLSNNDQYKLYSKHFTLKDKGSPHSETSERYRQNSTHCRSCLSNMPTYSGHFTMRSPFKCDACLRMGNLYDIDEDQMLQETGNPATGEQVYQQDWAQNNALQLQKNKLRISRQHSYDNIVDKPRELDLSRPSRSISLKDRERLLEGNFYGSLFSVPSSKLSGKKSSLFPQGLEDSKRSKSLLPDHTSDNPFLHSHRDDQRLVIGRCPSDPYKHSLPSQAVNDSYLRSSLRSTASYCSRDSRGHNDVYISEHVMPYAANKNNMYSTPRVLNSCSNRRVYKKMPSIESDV
Chain of NR1wt/NR2Bwt receptors (Q13224 27-1484, other chains not shown): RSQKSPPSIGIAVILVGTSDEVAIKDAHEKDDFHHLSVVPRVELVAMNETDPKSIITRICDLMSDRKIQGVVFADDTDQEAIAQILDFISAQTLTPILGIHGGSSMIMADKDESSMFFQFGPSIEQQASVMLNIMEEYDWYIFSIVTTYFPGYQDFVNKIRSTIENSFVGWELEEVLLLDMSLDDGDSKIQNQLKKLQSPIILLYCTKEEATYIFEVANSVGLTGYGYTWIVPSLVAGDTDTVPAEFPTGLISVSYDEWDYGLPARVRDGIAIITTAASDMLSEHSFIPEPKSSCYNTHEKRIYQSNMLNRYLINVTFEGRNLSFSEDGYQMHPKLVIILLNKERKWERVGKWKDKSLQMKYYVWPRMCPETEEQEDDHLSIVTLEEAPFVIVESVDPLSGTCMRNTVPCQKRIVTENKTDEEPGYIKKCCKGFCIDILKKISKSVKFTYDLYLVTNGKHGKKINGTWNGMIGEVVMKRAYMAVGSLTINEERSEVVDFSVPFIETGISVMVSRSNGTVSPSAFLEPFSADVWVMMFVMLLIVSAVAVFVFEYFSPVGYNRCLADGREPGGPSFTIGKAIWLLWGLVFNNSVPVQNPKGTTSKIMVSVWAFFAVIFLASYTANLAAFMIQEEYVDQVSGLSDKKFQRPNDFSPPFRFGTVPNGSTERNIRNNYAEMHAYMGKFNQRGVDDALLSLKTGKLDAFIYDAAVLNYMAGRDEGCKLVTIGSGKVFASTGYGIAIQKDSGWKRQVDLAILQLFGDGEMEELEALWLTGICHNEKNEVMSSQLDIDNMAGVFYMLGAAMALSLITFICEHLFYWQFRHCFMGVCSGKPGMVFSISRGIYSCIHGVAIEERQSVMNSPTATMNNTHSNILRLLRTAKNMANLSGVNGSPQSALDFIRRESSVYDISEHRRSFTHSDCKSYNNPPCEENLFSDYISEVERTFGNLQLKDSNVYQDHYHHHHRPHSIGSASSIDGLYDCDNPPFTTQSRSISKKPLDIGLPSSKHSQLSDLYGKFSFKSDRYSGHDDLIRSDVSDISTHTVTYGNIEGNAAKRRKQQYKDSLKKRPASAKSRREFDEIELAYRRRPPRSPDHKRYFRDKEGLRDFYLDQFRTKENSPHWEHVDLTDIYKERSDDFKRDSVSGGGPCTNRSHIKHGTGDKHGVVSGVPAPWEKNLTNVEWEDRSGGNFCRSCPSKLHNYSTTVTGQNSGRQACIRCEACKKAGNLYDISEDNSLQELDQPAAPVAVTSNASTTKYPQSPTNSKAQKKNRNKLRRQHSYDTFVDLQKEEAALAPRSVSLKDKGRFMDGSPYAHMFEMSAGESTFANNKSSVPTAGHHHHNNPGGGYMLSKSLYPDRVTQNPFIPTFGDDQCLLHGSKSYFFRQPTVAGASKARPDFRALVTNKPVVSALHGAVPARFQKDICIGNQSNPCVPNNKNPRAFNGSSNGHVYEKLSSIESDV

Br.CS(=O)(=O)SCCN [MTSEA, 2-aminoethylmethanethiosulfonatehydrobromide]
Higher MTSEA-potentiation than NR2Awt-containing receptors [1]: 17 fold | MTSEA-induced potentiation (NR1-A652C/NR2D receptors): ~ 300 fold | Decrease in MTSEA potentiation on deleting the NR2D-NTD [2]: 4 fold

[Zn+2] [Zinc, zinc]
IC50 (NR1wt/NR2Awt receptors): 7.5 nM | Inhibmax (NR1wt/NR2Awt receptors): 81% | IC50 (NR1wt/NR2Bwt receptors): 720 nM | Inhibmax (NR1wt/NR2Bwt receptors): 98% | IC50 (NR1wt/NR2Dwt receptors [3]): 7800 nM | Inhibmax (NR1wt/NR2Dwt receptors [3]): 100% | IC50 [4]: 0.2 nM | Inhibmax [4]: 83% | IC50 [5]: 5.4 nM | Inhibmax [5]: 86% | IC50 [6]: 1.5 nM | Inhibmax [6]: 90% | nH [7]: 0.9–1.2

C[C@]12N[C@H](Cc3ccccc31)c1ccccc12 [MK-801]
MK-801 inhibition slower than at NR2Awt-containing receptors [8]: 15 fold | τon of inhibition by MK-801 (NR1wt/NR2Dwt receptors [9]): 32 s | τon of inhibition by MK-801 [10]: 5.7 s | τon of inhibition by MK-801 [11]: 1.6 s
